Results taken from PubChem BioAssay AID1556 (The Scripps Research Institute Molecular Screening Center, 2009).
Hit rate of the full screen: of about 290,000 compounds, about 1,300 (0.45%) were called active. What follows is part of a selection rich in actives, with near analogues and random picks from the rest. Unmarked numbers belong to inactive results.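 How the source made its calls: active means inhibition above the mean plus 3 SD of all compounds in the same screening run (cut at about 4.5% in these data); inactive means the rest.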

System: metallo-beta-lactamase IMP-1 (Pseudomonas aeruginosa)
Assay: IMP-1 metallo-beta-lactamase inhibitors, primary screen, biochemical, epi-absorbance readout, Pseudomonas aeruginosa enzyme (AID 1556)
Conditions: purified IMP-1, nitrocefin hydrolysis, epi-absorbance fluorescence; at 5.6 µM; hits give high values
Procedure, shortened: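 assay system = purified recombinant IMP-1 metallo-beta-lactamase enzyme | schedule = 15 min preincubation plus 25 min reaction at 25 °C | signal = Epi-absorbance fluorescence, 480 nm excitation, 530 nm emission | read-out basis = percent inhibition from optical density relative to buffer-blank wells | controls = IMP-1 with DMSO as 0%, enzyme-free DMSO as 100%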

SMILES | inhibition
N#CC1=C(N)Oc2c(sc3ccccc23)C1c1ccco1 (stereo unspecified) | 5.37% (active)
CCOC(=O)CCc1c(C)c2ccc(OCc3nn[nH]n3)c(C)c2oc1=O | -1.75%
O=C(CSc1nnnn1-c1ccc(O)cc1)N1N=C(c2ccc3ccccc3c2)CC1c1ccccc1 (stereo unspecified) | -2.75%
C/C(=N\Nc1ccc(S(N)(=O)=O)cc1[N+](=O)[O-])c1cccs1 | 21.1% (active)
CN(CC1CCCO1)S(=O)(=O)c1ccc(C(=O)Nc2ccc(F)cc2)cc1 (stereo unspecified) | -2.19%
COc1cc(Br)cc(/C=N/c2ncn[nH]2)c1O | 7.88% (active)
COc1ccc(NC(=O)CN2C(=O)COc3ccc(S(=O)(=O)N4CCOCC4)cc32)cc1 | -3.61%
CC(=O)NC1=NC(=O)CS1 | 12.7% (active)
COc1ccc(/C=C(\C#N)c2c[nH]c3ccccc23)cc1 | -0.02%
COc1ccccc1N1CCN(S(=O)(=O)CCNC(=O)c2ccc(OC(C)C)cc2)CC1 | -1.73%
O=C(NCCCn1ccnc1)C(=O)NCC1OCCN1S(=O)(=O)c1cc(F)ccc1F (stereo unspecified) | 5.52% (active)
Cc1cc(C)c2cc(CN(Cc3cccs3)Cc3nnnn3CC3CCCO3)c(=O)[nH]c2c1 (stereo unspecified) | -1.83%
COc1ccccc1-c1sc2ccccc2c1-c1ccc(C(C)=O)cc1 | 1.15%
COc1ccc2cc(-c3[nH]ncc3CNCCn3nc(C)cc3C)ccc2c1 | -2.54%
CCCOC1CCCN(C(=O)c2cc(COc3cncc(Cl)c3)on2)C1 (stereo unspecified) | -0.48%
O=C(O)c1c(NC(=O)N2CCCC2)sc2c1CCCC2 | -2.5%
COc1cc(OC)cc(-c2cc3nc(C4CCN(C(=O)OC(C)(C)C)CC4)cc(=O)n3[nH]2)c1 | -4.79%
CC(=O)Nc1ccc(S(=O)(=O)N2CCSCC2)cc1 | -4.96%
Cc1cc(=O)oc2cc(OCC(=O)Nc3nnc(C4CC4)s3)ccc12 | -1.51%

SMILES | inhibition
CCOC(=O)CCCNC(=O)COC(=O)/C=C/c1ccc2c(c1)OCO2 | -0.37%
O=C(Nc1ccnn1C1CCN(C/C=C/c2ccc(F)cc2)CC1)C1CCCC1 | 0.74%
CC(C)(C)OC(=O)NCCCCCC(=O)N/N=C/c1coc2ccccc2c1=O | -0.81%
CCCc1cc(C(=O)Nc2ccc(C(=O)OC)cc2)cs1 | -3.3%
O=C(Nc1ccccc1-c1nnn(CC(=O)N2CCCc3ccccc32)n1)c1cccc(Cl)c1 | -0.16%
Cc1cc(C)nc(N2C(=O)CC(Cc3ccccc3)C2=O)n1 (stereo unspecified) | -2.26%
O=C(NC1CCCC1)C(c1ccco1)N(C(=O)c1ccco1)c1ccc(F)cc1 (stereo unspecified) | -2.48%
CCOc1ccc(NC(=O)N2CC=C(n3c(=O)[nH]c4ccccc43)CC2)cc1 | 6.24% (active)
CCC1=C/C(=C\c2ccc3c(c2)OCO3)C(=O)S1 | 6.67% (active)
Cc1ccccc1Nc1nnc(SCC(=O)c2cc3ccccc3o2)s1 | 7.2% (active)
O=C1c2ccccc2C(=O)N1c1cccc2ccccc12 | -2.06%
COc1ccc(-n2c(=O)[nH]c3cc(C(=O)NCCc4ccc(OC)c(OC)c4)ccc3c2=O)c(OC)c1 | -0.95%
CCCNC(=O)CSc1nc(Cc2ccccc2)nc2ccccc12 | -3.79%
CCCOc1ccc(-c2c(C(=O)N/N=C/c3ccco3)nnn2-c2nonc2N)cc1 | -3.51%
C=CCNC(=S)/N=c1/ccccn1Cc1ccccc1 | 16.2% (active)
O=C(N/N=C/c1c[nH]c2ccccc12)c1ccccc1O | -3.56%
O=C(NCc1cccs1)c1ccc(CS(=O)Cc2ccccc2Cl)o1 (stereo unspecified) | -3%
O=S(=O)(Cc1cc(Cl)nc(-c2cccnc2)n1)c1ccccc1 | 0.12%
O=C1CSC(=S)N1/N=C/c1ccc(O)c([N+](=O)[O-])c1 | 10.3% (active)

SMILES | inhibition
Cc1c(CCC(=O)O)c(=O)oc2cc(OCc3ccc(Br)cc3)ccc12 | -4.45%
CCOc1cc(NC(=O)Nc2ccccc2)c(OCC)cc1NC(=O)CC | 1.47%
O=C(c1ccccc1)N1N=C(c2ccccc2O)CC1c1ccc(Br)cc1 (stereo unspecified) | -4.1%
COc1ccc(CNC(=O)CN(c2ccc(OC)c(Cl)c2)S(=O)(=O)c2ccc(C)cc2)cc1 | -0.9%
COc1ccc(C(=O)O/N=C(\N)c2ccccn2)cc1[N+](=O)[O-] | -0.21%
O=C(NCc1cccc(Cl)c1)C1CCN(c2nnc(N3CCCC3=O)s2)CC1 | -2.2%
Cc1cccc(NC(=O)Cn2c(=O)n(Cc3ccccc3)c(=O)c3c(C)c(C)sc32)c1 | -3.05%
Cc1cccc(NS(=O)(=O)c2cc(Cl)ccc2Cl)n1 | 4.66% (active)
CC(C)OCCCNC(=O)C1CC(=O)N(C2CCCCCCC2)C1 (stereo unspecified) | -4.36%
O=C(N/N=C/c1cc(Cl)cc([N+](=O)[O-])c1O)C(O)(c1ccccc1)c1ccccc1 | -3.33%
Cc1cc([N+](=O)[O-])ccc1NC(=O)c1ccc(NC(=O)C(C)C)cc1 | -0.19%
COc1ccccc1C(=O)NN1C(=O)C2C3C=CC(O3)C2C1=O (stereo unspecified) | -3.22%
O=c1[nH]c2c(c(=O)n1Cc1ccccc1)CCC2 | -1.53%
C=CCn1c(=O)c(C(=O)Nc2ncccc2O)c(O)c2ccccc21 | -5.49%
C/C(=N\Nc1ncc(Cl)cc1Cl)c1cccs1 | -0.11%
Cc1cccc(OCC(=O)Nc2ccc(C(=O)O)cc2NC(=O)COc2cccc(C)c2)c1 | -0.18%
CS(=O)(=O)c1sc2nc(-c3ccccc3)cc(-c3ccccc3)c2c1N | 5.43% (active)
COc1cccc(CNS(=O)(=O)c2ccc3c(c2)N(C(C)=O)CCS3)c1 | 0.57%
